Test results published in ChEMBL document CHEMBL4340523, “Selective Inhibitors of Helicobacter pylori Methylthioadenosine Nucleosidase and Human Methylthioadenosine Phosphorylase” (J Med Chem, 2019).
Activity calls are given as the source filed them. The calls are words filed in the database; no cut-off is given here.

Key:
[1] = biological target: T1, S-methyl-5'-thioadenosine phosphorylase (Homo sapiens, UniProt Q13126); test: Binding affinity to recombinant human N-terminal TEV cleavage site-fused-His6-tagged MTAP expressed in Escherichia coli BL21-CodonPlus(DE3)-RIPL competent cells assessed as reduction in MTA hydrolysis measured after 40 mins in presence of xanthine oxidase
T1 sequence (Q13126 whole entry): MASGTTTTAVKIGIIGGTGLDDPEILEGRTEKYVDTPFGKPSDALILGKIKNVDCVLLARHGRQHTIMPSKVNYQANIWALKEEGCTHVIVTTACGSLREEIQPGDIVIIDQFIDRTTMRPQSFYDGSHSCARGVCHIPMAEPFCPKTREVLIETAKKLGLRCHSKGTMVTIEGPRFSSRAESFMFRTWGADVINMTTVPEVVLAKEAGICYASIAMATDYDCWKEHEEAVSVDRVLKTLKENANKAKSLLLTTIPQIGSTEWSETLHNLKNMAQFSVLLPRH
Procedure, shortened: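 MTAP (His6-tagged, TEV site, 14 extra N-terminal residues) was Ni-NTA purified and charcoal-dialysed to remove adenine. Each 1 mL cuvette held 100 mM K2PO4, 1 mM DTT, 800 μM MTA, 3 nM MTAP, 1 unit xanthine oxidase and varying inhibitor. Xanthine oxidase coupling gave 2,8-dihydroxyadenine, read at 305 nm (ε 15.5 mM⁻¹ cm⁻¹). Rates were taken at 40 min after slow-onset equilibrium. Ki* came from a Morrison quadratic fit.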

[2] = Selectivity ratio of Kd for recombinant human N-terminal TEV cleavage site-fused-His6-tagged MTAP expressed in Escherichia coli BL21-CodonPlus(DE3)-RIPL competent cells to Kd for recombinant Helicobacter pylori MTAN expressed in Escherichia coli BL21(DE3)
Procedure, shortened: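 Ratio of the human MTAP dissociation constant to the HpMTAN dissociation constant. Each constant came from xanthine oxidase-coupled 305 nm rates taken at 40 min after slow-onset equilibrium and fitted to the Morrison equation. The MTAP assay used 800 μM MTA and 3 nM enzyme in 100 mM K2PO4; the HpMTAN assay used 1 mM MTA and 0.6 nM enzyme in 100 mM HEPES pH 7.2 with 100 mM NaCl.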

[3] = Binding affinity to recombinant Helicobacter pylori MTAN expressed in Escherichia coli BL21(DE3) assessed as reduction in MTA hydrolysis measured after 40 mins in presence of xanthine oxidase
Procedure, shortened: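 His-tagged HpMTAN was purified by Ni-NTA and freed of bound adenine by charcoal dialysis. Adenine was oxidized to 2,8-dihydroxyadenine and followed at 305 nm. Rates were read at 40 min, after slow-onset equilibrium, and fitted to the Morrison quadratic equation for Ki*.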

[4] = biological target: T2, S-methyl-5'-thioadenosine phosphorylase (Homo sapiens) (UniProt Q13126); test: Binding affinity to recombinant human N-terminal TEV cleavage site-fused-His6-tagged MTAP expressed in Escherichia coli BL21-CodonPlus(DE3)-RIPL competent cells assessed as reduction in MTA hydrolysis at 5 uM measured after 40 mins in presence of xanthine oxidase
T2 sequence (whole entry): T1 sequence (Q13126 whole entry)

Helicobacter pylori = test: Binding affinity to recombinant Helicobacter pylori MTAN expressed in Escherichia coli BL21(DE3) assessed as reduction in MTA hydrolysis at 5 uM measured after 40 mins in presence of xanthine oxidase

| Compound | Kd [1] [nM] | Activity [4] | Activity (Helicobacter pylori) | Selectivity ratio [2] | Kd [3] [nM] |
| --- | --- | --- | --- | --- | --- |
| CSC[C@H]1CN(Cc2[nH]nc3c(N)ncnc23)C[C@@H]1O | 19 |  |  | 80.9 | 0.235 |
| C=CCn1cc(CSC[C@H]2CN(Cc3c[nH]c4c(N)ncnc34)C[C@@H]2O)nn1 | 70 |  |  | 243 | 0.288 |
| O=c1[nH]ccc2c(CN3C[C@H](CO)[C@@H](O)C3)c[nH]c12 |  | inactive | inactive |  |  |
| CSC[C@H]1CN(Cc2c[nH]c3c(=O)[nH]ccc23)C[C@@H]1O |  | inactive | inactive |  |  |
| CSC[C@H]1CN(Cc2c[nH]c3c(N)nccc23)C[C@@H]1O | 31.9 |  |  | 3.1 | 10.3 |
| CCCCn1cc(CSC[C@H]2CN(Cc3c[nH]c4c(N)ncnc34)C[C@@H]2O)nn1 | 37 |  |  | 99.2 | 0.373 |
| Cn1cc(CSC[C@H]2CN(Cc3c[nH]c4c(N)ncnc34)C[C@@H]2O)nn1 | 66 |  |  | 241 | 0.274 |

The remaining compounds from weak to strong by Kd [1], led by results:

| Kd [1] [nM] | Activity [4] | Activity (Helicobacter pylori) | Compound | Selectivity ratio [2] | Kd [3] [nM] |
| --- | --- | --- | --- | --- | --- |
| 13 |  |  | Nc1ncnc2c(CN3C[C@H](CSCc4cn(Cc5ccccc5)nn4)[C@@H](O)C3)c[nH]c12 | 178 | 0.073 |
| 13 |  |  | Nc1ncnc2c(CN3C[C@H](CSc4ncccn4)[C@@H](O)C3)c[nH]c12 | 224 | 0.058 |
| 3 |  |  | Cn1cc(CCCSC[C@H]2CN(Cc3c[nH]c4c(N)ncnc34)C[C@@H]2O)nn1 | 120 | 0.025 |
| 2.4 |  |  | C=CCn1cc(CCCSC[C@H]2CN(Cc3c[nH]c4c(N)ncnc34)C[C@@H]2O)nn1 | 92.3 | 0.026 |
| 1.4 |  |  | Nc1ncnc2c(CN3C[C@H](CSCCCc4cn(Cc5ccccc5)nn4)[C@@H](O)C3)c[nH]c12 | 38.9 | 0.036 |
| 1.3 |  |  | CCCCn1cc(CCCSC[C@H]2CN(Cc3c[nH]c4c(N)ncnc34)C[C@@H]2O)nn1 | 46.4 | 0.028 |
| 0.94 |  |  | C#CCCCSC[C@H]1CN(Cc2c[nH]c3c(N)ncnc23)C[C@@H]1O | 36.2 | 0.026 |
| 0.63 |  |  | C#CCSC[C@H]1CN(Cc2c[nH]c3c(N)ncnc23)C[C@@H]1O | 11.5 | 0.055 |
